Screens as filed in PubChem.
NSD2 HMT inh = inhibitors of human histone methyltransferase NSD2; NSD2 peptide methylation, AlphaScreen, 120 min; inhibition, % at 12.5 µM; actives 0.54% (n = 310,000); in the data active = inhibition above about 50%
GC-B act = GC-B (human) receptor activation; HEK293-GC-B cells, CNP EC30, cGMP TR-FRET; 0% at EC30 CNP, 100% saturating CNP; actives 0.11% (n = 370,000); activation, % at 10 µM; P20594;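 active = activation at 10 µM reaching about 35% in either raw or pattern-adjusted values, limit read from the data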
CASP6 VEID inh = inhibitors of human caspase-6; purified caspase-6, Z-VEID-R110 cleavage fluorescence; inhibition, % at 12.5 µM; actives 0.53% (n = 350,000); AID 686996;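 active = mean inhibition across replicates at least about 35%, with every replicate also reaching that limit, limit read from the data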
NPR1 activator = GC-A (human) enzyme activation | P16066 | HEK293 GC-A cells, cGMP TR-FRET, EC30 ANP; 0% at EC30 ANP, 100% saturating ANP | activation, % at 10 µM | actives 0.14% (n = 370,000) | AID 1671463; in the data active = activation above about 40%
CaV13 FRET inh = Primary screen for inhibitors of IQ motif and Ca2+-dependent inactivation inhibitor domain binding in CACNA1D, Förster resonance energy transfer in living cells, …; HEK cells, CFP/YFP FRET ICDI-IQ, plate reader, 10 min; percent FRET-ratio fall versus neutral wells; inhibition, % at 12.3 µM; actives 0.098% (n = 340,000); AID 743397;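 active = mean replicate inhibition of at least 30% and at least 1% of replicates passing that level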
FN deposit inh = fibronectin deposition inhibition | actives 0.086% (n = 350,000) | inhibition, % at 12.6 µM | AH1F fibroblasts, Alexa488-fibronectin deposition fluorescence, overnight;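 active = mean inhibition across replicates of 30% or more, regardless of how many single replicates reach that level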
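Assay system: AH1F fibroblasts / Quantity: 10000 cells per well / Medium: DMEM plus 2% serum, read in PBS / Reagent: labelled fibronectin 24 nM / Dosing: single dose, pinned / Times: 1 h cell attachment, overnight exposure to compound and label / Signal: fluorescence, ex 485 nm, em 525 nm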
Alpha artifact = interferes with AlphaScreen signal, flagging NSD2 false positives; shares compounds with NSD2 HMT inh; AlphaScreen artifact counterscreen, preloaded methylated H4 peptide; AC35, µM (top dose mostly 10 µM); actives 9.4% (n = 1,500); AID 1053174; call rule not given here
Of the large screens only hits and unclear results are named; the others gave an inactive call (follow-up assays come after a bar, where shown). This is a sample that favours compounds with a hit; in the whole collection about 0.99% have one here.

C[C@H](CO)N1C[C@H](C)[C@@H](CN(C)C(=O)Nc2cccc3ccccc23)Oc2ccc(N(C)C)cc2C1=O	none (no result: NSD2 HMT inh, GC-B act, NPR1 activator, CaV13 FRET inh)
NC1(C(=O)O)CSSC1	NSD2 HMT inh 76 | Alpha artifact inactive
COc1cc(/C=C2\C(=N)N3N=C(S(C)(=O)=O)SC3=NC2=O)ccc1OC(=O)c1cccs1	NSD2 HMT inh 62, CASP6 VEID inh 43 | Alpha artifact inactive
COc1ccc2c3c(n(C)c2c1)[C@@H](CO)N(C(=O)Cc1ccccn1)CC31CN(CC2CCOCC2)C1	none (no result: NSD2 HMT inh, GC-B act, NPR1 activator, CaV13 FRET inh, FN deposit inh)
COc1ccc(N[C@@H]2CCN3C(=O)c4ccccc4[C@@H]3C[C@H]2O)cc1	none (no result: NSD2 HMT inh)
O=C(/C=C/c1ccc(-c2ccccc2)cc1)NCc1cccnc1	NSD2 HMT inh 62.1 | Alpha artifact inactive
COCC#Cc1cnc2c(c1)C(=O)N([C@H](C)CO)C[C@@H](C)[C@H](CN(C)C(=O)NC1CCCC1)O2	none (no result: NSD2 HMT inh, GC-B act, NPR1 activator, CaV13 FRET inh)
C[C@@H]1CN([C@H](C)CO)C(=O)c2cc(C3=CCCCC3)cnc2O[C@H]1CN(C)C(=O)c1ccncc1	none (no result: NSD2 HMT inh, GC-B act, NPR1 activator, CaV13 FRET inh, FN deposit inh)
COc1ccccc1C(=O)Nc1nc2ccccc2s1	none (no result: NSD2 HMT inh)
CCC(CO)Oc1cc(NCc2cccc(C)c2)c2ncn(C(C)C)c2c1 (stereo unspecified)	none (no result: NSD2 HMT inh)
CCC(C)NCCCCOc1ccc(Cl)cc1C (stereo unspecified)	NSD2 HMT inh 60.5 (no result: CASP6 VEID inh) | Alpha artifact inactive
COc1ccc(CN(C)C[C@H]2Oc3ccc(NC(=O)Cc4ccccc4)cc3CC(=O)N([C@H](C)CO)C[C@@H]2C)cc1	none (no result: NSD2 HMT inh, GC-B act, NPR1 activator, CaV13 FRET inh, FN deposit inh)
COC(=O)C1=CN(CC2CCCO2)C=C(C(=O)OC)C1c1ccsc1 (stereo unspecified)	none (no result: CASP6 VEID inh)
O=c1cc(-c2ccc(O)cc2)oc2c1ccc1ccccc12	none
Oc1cccc2c(NC(=S)Nc3ccc(OC(F)F)cc3)cccc12	NSD2 HMT inh 92, CASP6 VEID inh 81 | Alpha artifact inactive
C[C@@H]1CN([C@H](C)CO)S(=O)(=O)c2ccc(C#CCN(C)C)cc2O[C@@H]1CN(C)Cc1ccc(F)cc1	none (no result: NSD2 HMT inh, GC-B act, NPR1 activator, CaV13 FRET inh)
COC(=O)c1c(NC(=O)C2CC2)sc2c1CCN(C(C)=O)C2	none (no result: NSD2 HMT inh)
COc1ccc(CC2=CC(=O)c3ccccc3C2=O)cc1	NSD2 HMT inh 54.6 | Alpha artifact inactive
CO[C@@H]1CN(C)C(=O)c2ccc(NC(C)=O)cc2OC[C@@H](C)N(C(=O)c2ccc(F)cc2)C[C@@H]1C	none (no result: NSD2 HMT inh, GC-B act, NPR1 activator, CaV13 FRET inh)
CCCN=C(C)c1c(-c2ccccc2)[nH]n(-c2nc3ccccc3s2)c1=O	none (no result: CASP6 VEID inh)
COc1ccc(NC(=O)N(C)C[C@H]2Oc3ncc(-c4cccnc4)cc3C(=O)N([C@@H](C)CO)C[C@H]2C)cc1	none (no result: NSD2 HMT inh, GC-B act, NPR1 activator, CaV13 FRET inh, FN deposit inh)
CCc1nc2ccc(C)cc2c(C(=O)NC2CCCCC2C)c1C (stereo unspecified)	NSD2 HMT inh 75 (no result: CASP6 VEID inh, FN deposit inh) | Alpha artifact inactive
CC1=CC(=O)C(C(C)C)=C/C1=N/OS(=O)(=O)c1ccccc1	FN deposit inh 33
O=C(O)C(c1ccccc1)N1C(=O)/C(=C\c2ccc(O)c(O)c2)SC1=S (stereo unspecified)	NSD2 HMT inh 105 | Alpha artifact 7.6µM
C[C@@H]1CN([C@@H](C)CO)C(=O)c2cc(NC(=O)CCCN(C)C)ccc2O[C@@H]1CN(C)S(=O)(=O)c1ccc(F)cc1	none (no result: NSD2 HMT inh, GC-B act, NPR1 activator, CaV13 FRET inh, FN deposit inh)
O=[N+]([O-])c1ccc(N/N=C/c2cccs2)nc1	NSD2 HMT inh 52 | Alpha artifact inactive
CC(C)(C)NC(=O)C(c1ccco1)N(C(=O)Cn1nnc(-c2ccc(F)cc2)n1)c1ccccc1F (stereo unspecified)	NSD2 HMT inh 50 (no result: CASP6 VEID inh) | Alpha artifact inactive
C[C@H]1CCCCO[C@H](CN(C)Cc2ccccc2)[C@@H](C)CN([C@@H](C)CO)C(=O)c2cc(NC(=O)CCCN(C)C)ccc2O1	none (no result: NSD2 HMT inh, GC-B act, NPR1 activator, CaV13 FRET inh)
C=CCc1cc(Cl)ccc1OCCOCCNC(C)CC (stereo unspecified)	none
CCOc1cc(NC2CS(=O)(=O)CC2O)c(OCC)cc1NC(=O)c1ccccc1 (stereo unspecified)	NSD2 HMT inh 61 (no result: CASP6 VEID inh, CaV13 FRET inh, FN deposit inh) | Alpha artifact inactive
